Assay results as given in ChEMBL document CHEMBL2057169, “Discovery of novel tricyclic compounds as squalene synthase inhibitors” (Bioorg Med Chem, 2012).

How the values were obtained:
[1] = test system: Rattus norvegicus; assay: Inhibition of cholesterol synthesis in Wistar rat liver assessed as reduction of [14C]-cholesterol level at 3 mg/kg, po administered as single dose measured after 1 hr by liquid scintillation counting; format: functional
Summary of the method: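 Male Wistar rats, 6 weeks old, n = 4-6, dosed orally at 3 mg/kg in 0.5% methylcellulose, with equimolar NaOH or NaHCO3 added; vehicle-only controls. At 1 h, [14C]mevalonic acid (5 µCi/5 ml/kg) was given ip, and rats were killed 1 h later.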

[2] = test system: Hepatocyte; assay: Inhibition of cholesterol synthesis in rat hepatocytes assessed as formation of cholesterol using [14C]mevalonolactone as substrate after 1 hr by radioactivity assay; format: functional, cell-based
Summary of the method: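 Rat hepatocytes isolated by two-step portal-vein perfusion (EGTA buffer, then 0.05% collagenase). Cells were kept if viability was over 80% by trypan blue and seeded at 10^6 cells/well in DMEM with 10% LPDS. Next day they got 5% LPDS medium with inhibitor at 0–3000 nM for 1 h at 37 °C, then [14C]mevalonolactone for 1 h. Lysates were saponified, [14C]cholesterol corrected by [3H]cholesterol recovery and BCA protein, and % inhibition taken versus 0 nM wells. Triplicate wells; three experiments.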

[3] = target: T1, Squalene synthase (Rattus norvegicus, UniProt Q02769); assay: Inhibition of squalene synthase in rat hepatic cells; format: cell-based
T1 sequence (Q02769 whole entry): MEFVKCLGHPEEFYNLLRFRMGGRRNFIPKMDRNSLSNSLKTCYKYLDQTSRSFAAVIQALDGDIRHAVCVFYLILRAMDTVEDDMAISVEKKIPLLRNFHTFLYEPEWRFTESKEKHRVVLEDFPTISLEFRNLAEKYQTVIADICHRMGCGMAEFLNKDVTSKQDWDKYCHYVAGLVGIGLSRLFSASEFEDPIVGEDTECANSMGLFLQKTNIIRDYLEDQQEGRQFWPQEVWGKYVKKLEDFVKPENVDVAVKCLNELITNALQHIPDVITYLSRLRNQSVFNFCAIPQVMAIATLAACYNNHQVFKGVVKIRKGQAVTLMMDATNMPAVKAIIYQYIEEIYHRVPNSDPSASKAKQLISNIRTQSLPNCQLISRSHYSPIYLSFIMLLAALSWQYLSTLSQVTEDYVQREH

[4] = test system: marmosets; assay: Lipid lowering effect in marmosets assessed as reduction in plasma triglyceride level at 100 mg/kg, po administered once daily for 7 days; format: functional; conditions: Callitrichinae sp., in Callithrix jacchus, 168 h
Summary of the method: (§1)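 Common marmosets, n = 8 per group, matched for body weight and plasma lipids. They were dosed orally at 100 mg/kg in 0.5% methylcellulose (5 ml/kg) once daily for 7 days. Nonfasted blood was drawn before dosing and the morning after the last dose. HDL was precipitated, then its cholesterol assayed enzymatically; non-HDL = total minus HDL cholesterol. Change was expressed relative to pre-values.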

[5] = test system: marmosets; assay: Lipid lowering effect in marmosets assessed as reduction in plasma total cholesterol level at 100 mg/kg, po administered once daily for 7 days; format: functional; conditions: Callitrichinae sp., in Callithrix jacchus, 168 h; summary of the method: as §1
[6] = test system: marmosets; assay: Lipid lowering effect in marmosets assessed as reduction in plasma HDL-cholesterol level at 100 mg/kg, po administered once daily for 7 days; format: functional; conditions: Callitrichinae sp., in Callithrix jacchus, 168 h; summary of the method: as §1
[7] = test system: marmosets; assay: Lipid lowering effect in marmosets assessed as reduction in plasma non HDL-cholesterol level at 100 mg/kg, po administered once daily for 7 days; format: functional; conditions: Callitrichinae sp., in Callithrix jacchus, 168 h; summary of the method: as §1

Structure (SMILES) | inhibition in vivo at 3 mg/kg [1] | IC50 [2] | IC50 [3] | inhibition in vivo at 100 mg/kg [4] | inhibition in vivo at 100 mg/kg [5] | inhibition in vivo at 100 mg/kg [6] | inhibition in vivo at 100 mg/kg [7]
COc1cccc([C@H]2O[C@H](CCn3nccc3CC(=O)O)c3cccn3-c3ccc(Cl)cc32)c1OC | 5% | 210 nM | 1.6 nM | – | – | – | –
COc1cccc([C@H]2O[C@H](CCC(=O)N3CCC(OCCC(=O)O)CC3)c3cccn3-c3ccc(Cl)cc32)c1OC | 23% | 35 nM | 1.4 nM | – | – | – | –
COc1cccc([C@H]2O[C@H](CCn3nnc(COC(C)(C)C(=O)O)n3)c3cccn3-c3ccc(Cl)cc32)c1OC | 51% | 10 nM | 2.5 nM | – | – | – | –
COc1cccc([C@H]2O[C@H](CCn3nnc(C(=O)O)n3)c3cccn3-c3ccc(Cl)cc32)c1OC | 38% | 18 nM | 0.89 nM | – | – | – | –
COc1cccc([C@H]2O[C@H](CCC(=O)N3CCC[C@H](C(=O)O)C3)c3cccn3-c3ccc(Cl)cc32)c1OC | 53% | 70 nM | 1.4 nM | 21% | 9% | -21% | 23%
COc1cccc([C@H]2O[C@H](CCn3ccc(CC(=O)O)n3)c3cccn3-c3ccc(Cl)cc32)c1OC | 64% | 58 nM | 1.3 nM | 16% | 27% | -10% | 52%
COc1cccc(C2OC(CC(=O)O)c3ccc(CN4CCOCC4)n3-c3ccc(Cl)cc32)c1OC (racemic) | – | 160 nM | 7.6 nM | – | – | – | –
COc1cccc([C@H]2O[C@H](CCn3nncc3CC(=O)O)c3cccn3-c3ccc(Cl)cc32)c1OC | 50% | 41 nM | 0.81 nM | – | – | – | –
COc1cccc([C@H]2O[C@H](CCC(=O)N3CCC(CC(=O)O)CC3)c3cccn3-c3ccc(Cl)cc32)c1OC | 35% | 93 nM | 2.4 nM | – | – | – | –
COc1cccc([C@H]2O[C@H](CCn3cc(C(=O)O)cn3)c3cccn3-c3ccc(Cl)cc32)c1OC | 56% | 54 nM | 2.1 nM | – | – | – | –
COc1cccc([C@H]2O[C@H](CCn3nnc(C4(C(=O)O)CC4)n3)c3cccn3-c3ccc(Cl)cc32)c1OC | 53% | 52 nM | 1.7 nM | – | – | – | –
COc1cccc(C2OC(CC(=O)O)c3ccc(Cl)n3-c3ccc(Cl)cc32)c1OC (racemic) | – | 560 nM | 1.6 nM | – | – | – | –
COc1cccc([C@H]2O[C@H](CCn3cc(COC(C)(C)C(=O)O)nn3)c3cccn3-c3ccc(Cl)cc32)c1OC | 36% | 7.3 nM | 0.69 nM | – | – | – | –
COc1cccc([C@H]2O[C@H](CCn3cc(COCC(=O)O)nn3)c3cccn3-c3ccc(Cl)cc32)c1OC | 18% | 19 nM | 0.68 nM | – | – | – | –
COc1cccc([C@H]2O[C@H](CC(=O)NCC(=O)O)c3cccn3-c3ccc(Cl)cc32)c1OC | – | 94 nM | 2.3 nM | – | – | – | –
COc1cccc(C2OC(CC(=O)N3CCC(CC(=O)O)CC3)c3cccn3-c3ccc(Cl)cc32)c1OC (racemic) | – | 63 nM | 2.7 nM | – | – | – | –
COc1cccc([C@@H]2O[C@@H](CC(=O)N3CCC(CC(=O)O)CC3)c3cccn3-c3ccc(Cl)cc32)c1OC | – | – | > 600 nM | – | – | – | –
COc1cccc([C@H]2O[C@H](CCn3nnnc3CC(=O)O)c3cccn3-c3ccc(Cl)cc32)c1OC | – | 130 nM | 1.1 nM | – | – | – | –
COc1cccc([C@H]2O[C@H](CC(=O)N3CCC[C@H](C(=O)O)C3)c3cccn3-c3ccc(Cl)cc32)c1OC | – | 60 nM | 2.3 nM | – | – | – | –
COc1cccc([C@H]2O[C@H](CC(=O)NCCC(=O)O)c3cccn3-c3ccc(Cl)cc32)c1OC | – | 160 nM | 2.9 nM | – | – | – | –
O=C(O)CC1OC(c2cccc3ccccc23)c2cc(Cl)ccc2-n2cccc21 (stereo not drawn) | – | – | > 600 nM | – | – | – | –
COc1cccc([C@H]2O[C@H](CC(=O)N3CCC(CC(=O)O)CC3)C(=O)N(CC(C)(C)COC(C)=O)c3ccc(Cl)cc32)c1OC [LAPAQUISTAT ACETATE] | – | – | – | 25% | 23% | 14% | 29%

Structure (SMILES) | inhibition in vivo at 3 mg/kg [1] | IC50 [2] | IC50 [3] | inhibition in vivo at 100 mg/kg [4] | inhibition in vivo at 100 mg/kg [5] | inhibition in vivo at 100 mg/kg [6] | inhibition in vivo at 100 mg/kg [7]
COc1cccc([C@H]2O[C@H](CC(=O)Nc3cccc(C(=O)O)c3)c3cccn3-c3ccc(Cl)cc32)c1OC | – | 150 nM | 4 nM | – | – | – | –
COc1cccc([C@H]2O[C@H](CCn3nnc(C(C)(C)C(=O)O)n3)c3cccn3-c3ccc(Cl)cc32)c1OC | 44% | 58 nM | 1.1 nM | – | – | – | –
COc1cccc([C@H]2O[C@H](CCC(=O)N3CC(CC(=O)O)C3)c3cccn3-c3ccc(Cl)cc32)c1OC | 41% | 36 nM | 7 nM | – | – | – | –
O=C(O)CC1OC(c2cccc3c2OCCO3)c2cc(Cl)ccc2-n2cccc21 (stereo not drawn) | – | – | 440 nM | – | – | – | –
COC(=O)CC1OC(c2cccc(OC)c2OC)c2cc(Cl)ccc2-n2cccc21 (racemic) | – | – | 220 nM | – | – | – | –
COc1cccc([C@H]2O[C@H](CCn3cc(CC(=O)O)nn3)c3cccn3-c3ccc(Cl)cc32)c1OC | 66% | 24 nM | 0.51 nM | 24% | 10% | -8% | 21%
COc1cccc([C@H]2O[C@H](CCC(=O)N3CCOC(C(=O)O)C3)c3cccn3-c3ccc(Cl)cc32)c1OC (stereo partly drawn) | 13% | 9.7 nM | 1.6 nM | – | – | – | –
COc1cccc([C@H]2O[C@H](CC(=O)N3CCC(CC(=O)O)CC3)c3cccn3-c3ccc(Cl)cc32)c1OC | – | 49 nM | – | 28% | 4% | -11% | 9%
CCC(CC)(OCc1cn(CC[C@H]2O[C@H](c3cccc(OC)c3OC)c3cc(Cl)ccc3-n3cccc32)nn1)C(=O)O | 45% | 14 nM | 1.7 nM | – | – | – | –
COc1cccc([C@H]2O[C@H](CCn3nnc(CCC(=O)O)n3)c3cccn3-c3ccc(Cl)cc32)c1OC | 64% | 70 nM | 0.85 nM | – | – | – | –
O=C(O)CC1OC(c2cccc(Cl)c2Cl)c2cc(Cl)ccc2-n2cccc21 (stereo not drawn) | – | – | 52 nM | – | – | – | –
COc1cccc([C@H]2O[C@H](CCC(=O)N3CCC(COCC(=O)O)CC3)c3cccn3-c3ccc(Cl)cc32)c1OC | 7% | 10 nM | 0.9 nM | – | – | – | –
COc1cccc([C@H]2O[C@H](CCC(=O)N3CC(C(=O)O)C3)c3cccn3-c3ccc(Cl)cc32)c1OC | 31% | 23 nM | 2.2 nM | – | – | – | –
COc1cccc([C@H]2O[C@H](CCn3cc(CC(=O)O)cn3)c3cccn3-c3ccc(Cl)cc32)c1OC | 34% | 62 nM | 3.1 nM | – | – | – | –
COc1cccc([C@H]2O[C@H](CCC(=O)O)c3cccn3-c3ccc(Cl)cc32)c1OC | – | > 1000 nM | 3.1 nM | – | – | – | –
COc1cccc([C@H]2O[C@H](CCC(=O)N3CCN(CC(=O)O)C(=O)C3)c3cccn3-c3ccc(Cl)cc32)c1OC | 1% | 11 nM | 2.2 nM | – | – | – | –
COc1cccc(C2OC(CC(=O)O)c3cccn3-c3ccc(Cl)cc32)c1OC (racemic) | – | 250 nM | 3.3 nM | – | – | – | –
COc1cccc([C@H]2O[C@H](CCn3cc(C(=O)O)nn3)c3cccn3-c3ccc(Cl)cc32)c1OC | 44% | 25 nM | 0.59 nM | – | – | – | –
COc1cccc([C@H]2O[C@H](CC(=O)N3CCC(C(=O)O)CC3)c3cccn3-c3ccc(Cl)cc32)c1OC | – | 170 nM | 3.4 nM | – | – | – | –
COc1cccc([C@H]2O[C@H](CCC(=O)N3CCC(OCC(=O)O)CC3)c3cccn3-c3ccc(Cl)cc32)c1OC | 18% | 7.2 nM | 0.8 nM | – | – | – | –
COc1cccc([C@H]2O[C@H](CC(=O)N3CCN(CC(=O)O)CC3)c3cccn3-c3ccc(Cl)cc32)c1OC | – | 150 nM | 4.3 nM | – | – | – | –
COc1cccc(C2OC(CC(=O)O)c3ccc(CN(C)C)n3-c3ccc(Cl)cc32)c1OC (racemic) | – | – | 540 nM | – | – | – | –
